Tm and folding enthalpy data for 37 sequences are collected here from the array DNA melting data of Ke et al. (doi:10.1101/2024.01.08.574731).

Series [1] is described as follows: melting temperature; fluorescence melt of hairpins on a sequencing array, two-state fit, raised by 9.35 °C to match UV melts. The note with it: sodium 0.088 M. The procedure, abridged: (§1)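 Bootstrapped two-state fits yielded melting temperature and folding enthalpy for library hairpins. Cy3 fluorescence, with annealed Cy3 and quencher oligos, was imaged on a sequenced MiSeq flow cell in 50 mM Na-HEPES pH 8.0, 25 mM NaCl in 2.5 °C steps up to 60 °C, and normalised to pre-quench Cy3 and to control constructs. Four replicates were combined by inverse variance, and fitted temperatures were raised by 9.35 °C to match UV melts.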

A short description of series [2]: folding enthalpy; higher = less favourable; fluorescence melt of hairpins on a sequencing array, two-state fit. Particulars: sodium 0.088 M. The procedure, abridged:
as §1

Consider CGCGGAACAGTCCGCG ((((((....)))))), for which, in series [1], the Tm came out at 67.2 °C. Moreover, in series [2], the folding enthalpy is -33.1 kcal/mol.
With CGCGGAACATTCCGCG ((((((....)))))), the Tm in series [1] is 65.3 °C. The folding enthalpy in series [2] is -35.9 kcal/mol.
Turning to CGCGGAACCGTCCGCG ((((((....)))))), in series [1], the Tm stood at 68.4 °C. Besides, the folding enthalpy in series [2] was -31.9 kcal/mol.
In the same order, the values of CGCGGAACGCTCCGCG ((((((....)))))) are 57.4 °C and -28.9 kcal/mol.
In the same order, the values of CGCGGAAGACTCCGCG ((((((....)))))) are 62.8 °C and -41.6 kcal/mol.
For CGCGGAAGAGTCCGCG ((((((....)))))), the Tm in series [1] is 62.6 °C. Besides, in series [2], the folding enthalpy is -36 kcal/mol.
In the same order, the values of CGCGGAAGCGTCCGCG ((((((....)))))) are 53.2 °C and -13.4 kcal/mol.
On the same counts, the results for CGCGGACAGTCCGCG ((((((...)))))) are 65.6 °C and -32.6 kcal/mol.
On the same counts, the results for CGCGGACCGTCCGCG ((((((...)))))) are 68.9 °C and -29 kcal/mol.
As for CGCGGACGTTTCCGCG ((((((....)))))), the Tm in series [1] stood at 69.2 °C. In series [2], the folding enthalpy is -31.9 kcal/mol.
On the same counts, the results for CGCGGACTAATCCGCG ((((((....)))))) are 65.9 °C and -38.3 kcal/mol.
In the same order, the values of CGCGGACTCCTCCGCG ((((((....)))))) are 68.9 °C and -37.2 kcal/mol.
Regarding CGCGGACTGCTCCGCG ((((((....)))))), in series [1], the Tm is 62.4 °C. The folding enthalpy in series [2] is -39.8 kcal/mol.
As for CGCGGAGCGTCCGCG ((((((...)))))), the Tm in series [1] worked out at 68.1 °C. Further, the folding enthalpy in series [2] is -7.62 kcal/mol.
In the same order, the values of CGCGGATAGTCCGCG ((((((...)))))) are 63.6 °C and -40.8 kcal/mol.
On the same counts, the results for CGCGGATCGCTCCGCG ((((((....)))))) are 69.2 °C and -28.6 kcal/mol.
In the same order, the values of CGCGGATGGCTCCGCG ((((((....)))))) are 68.9 °C and -30.6 kcal/mol.
Turning to CGCGTCGGAAACGATGCG (((.(((....))).))), the Tm in series [1] was 62.4 °C. The folding enthalpy in series [2] is -54.9 kcal/mol.
As to CGCGTTCGGAAACGAGCG (((..(((....)))))), the Tm in series [1] stood at 48.5 °C. In addition, the folding enthalpy in series [2] is -19.6 kcal/mol.
Consider CGCTCCCGGAAACGGGCG (((..(((....)))))), for which the Tm in series [1] amounted to 42.7 °C. In addition, the folding enthalpy in series [2] was -15.3 kcal/mol.
In the same order, the values of CGCTCGGAAACGAGGCG ((((((....))).))) are 53.2 °C and -30.6 kcal/mol.
In the same order, the values of CGCTGGAAACAGCG (((((....))))) are 66.2 °C and -31.2 kcal/mol.
In the same order, the values of CGCTTCGGAAACGACGCG (((.(((....))).))) are 51.5 °C and -48.8 kcal/mol.
Turning to CGGAACGGAAACGTCCCG (((.(((....))).))), in series [1], the Tm was found to be 47.1 °C. In addition, the folding enthalpy in series [2] is -36.3 kcal/mol.
On to CGGAACGGAAACGTGCCG (((.(((....))).))), for which the Tm in series [1] came out at 56 °C. Also, the folding enthalpy in series [2] was -44.3 kcal/mol.
In the same order, the values of CGGACCGGAAACGGCCG (((.(((....)))))) are 56 °C and -28.9 kcal/mol.
For the sequence CGGACGGAAACGTAGCCG ((((((....)))..))), the Tm in series [1] was 33.4 °C. Also, in series [2], the folding enthalpy was -23.6 kcal/mol.
As for CGGACGGAAACGTCCCG ((((((....))).))), in series [1], the Tm is 50.7 °C. For the same sequence, the folding enthalpy in series [2] was -10.8 kcal/mol.
In the same order, the values of CGGACGGAAACGTTGCCG ((((((....)))..))) are 37.8 °C and -15.7 kcal/mol.
Consider CGGATACGGAAACGTCCG (((..(((....)))))), for which, in series [1], the Tm amounted to 40.4 °C. The folding enthalpy in series [2] is -18.6 kcal/mol.
On the same counts, the results for CGGCCCGGAAACGGCCG (((.(((....)))))) are 63.7 °C and -31 kcal/mol.
On the same counts, the results for CGGCCGGAAACGGACCCG ((((((....)))..))) are 38.8 °C and -12.1 kcal/mol.
On the same counts, the results for CGGCCGGAAACGGTTCCG ((((((....)))..))) are 41.1 °C and -21.6 kcal/mol.
As to CGGCGACGGAAACGTCCG (((..(((....)))))), the Tm in series [1] was 38.5 °C. The folding enthalpy in series [2] is -17.4 kcal/mol.
For CGGCGCCGGAAACGGCCG (((..(((....)))))), the Tm in series [1] came to 54.8 °C. In addition, the folding enthalpy in series [2] is -8.91 kcal/mol.
Consider CGGCTACGGAAACGTCCG (((..(((....)))))), for which the Tm in series [1] turned out to be 36.6 °C. Besides, the folding enthalpy in series [2] is -13.3 kcal/mol.
Take CGGCTGCGGAAACGCCCG (((..(((....)))))): in series [1], the Tm stood at 44.2 °C. The folding enthalpy in series [2] was -18.5 kcal/mol.
